# Screens (PubChem)
# An excerpt weighted towards active compounds, which were near 4.5% of everything screened.
# TAAR1 antag = human TAAR1 antagonists, primary screen, Fluo-8 calcium fluorescence, CHO RD-HGA16 cells | antagonist | inhibition, % at 3 µM | 1.5% of 360,000 active | AID 624466, 2012;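 active means inhibition above a per-plate cutoff, the mean inhibition of test compounds on that plate plus 3 SD, cut at about 49% in these data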;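 further: 0% = DMSO plus EC80 beta-PEA response and 100% = DMSO alone without agonist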
#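 System: CHO RD-HGA16 cells bearing hTAAR1. Reagent: EC80 β-phenethylamine stimulus. Schedule: seeding 17-24 h prior, 75-min 37 °C, 30-min RT dye loading. Signal: Fluo-8 intracellular calcium dye fluorescence, real-time kinetic reads. Read-out: % inhibition from peak post-agonist over basal fluorescence ratio. Benchmarks: vehicle wells and EC80 agonist wells. Replicates: n of 1.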
# OX1R antag-1 = OX1R (HCRTR1) antagonists, primary screen, fluorescence, CHO/OX1R cells, Fluo-8 calcium, orexin A | Orexin/Hypocretin receptor type 1 (Homo sapiens), O43613 | Fluo-8 calcium fluorescence | inhibition, % at 5 µM | 0.43% of 330,000 active | AID 434989, 2010;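 active means inhibition above its plate's threshold, mean inhibition of all tested compounds on the plate plus 3 SD, cut at about 37% in these data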;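 further: 0% = orexin A challenge wells and 100% = SB-334867-A antagonist wells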
# Target sequence (O43613 whole entry, looked up): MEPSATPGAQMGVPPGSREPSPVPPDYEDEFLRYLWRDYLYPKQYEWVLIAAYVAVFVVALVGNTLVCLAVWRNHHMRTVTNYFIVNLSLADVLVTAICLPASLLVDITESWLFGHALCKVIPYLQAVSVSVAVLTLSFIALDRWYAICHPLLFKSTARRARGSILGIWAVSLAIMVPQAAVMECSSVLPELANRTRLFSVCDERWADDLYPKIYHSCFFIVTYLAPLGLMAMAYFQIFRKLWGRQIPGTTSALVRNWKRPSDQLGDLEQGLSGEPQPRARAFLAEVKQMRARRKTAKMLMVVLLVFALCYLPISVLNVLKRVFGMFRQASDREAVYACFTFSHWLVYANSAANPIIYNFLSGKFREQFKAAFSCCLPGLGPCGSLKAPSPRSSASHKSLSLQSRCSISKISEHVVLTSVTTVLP
# GPR7 antagonist = GPR7 receptor antagonists, primary screen, cell-based, fluorescence, single concentration; Neuropeptides B/W receptor type 1 (Homo sapiens), P48145; GPR7-expressing cells, fluorescence antagonist assay; inhibition, % at 4.4 µM; 1.1% of 290,000 active; in the data active means inhibition above about 16%, passing the limit was not always enough;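 further: cells stimulated with the agonist NPW; 0% = agonist with vehicle and 100% = vehicle without agonist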
# TAAR1 ag = human TAAR1 agonists, primary screen, Fluo-8 calcium fluorescence, CHO RD-HGA16 cells; vehicle wells 0%, saturating PEA agonist 100%; activation, % at 3 µM; 0.99% of 360,000 active;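 active means activation above the mean activation of all test compounds in the run plus 3 SD, cut at about 38% in these data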
#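 Assay system – CHO-derived RD-HGA16 cells with stable Gα16 and human TAAR1 · Compound dosing – one-point dosing at 3 µM (nominal) · Incubation – 17-24 h seeding, 75 min 37 °C dye, 30 min RT · Measured by – kinetic Fluo-8 calcium fluorescence · Control set – DMSO vehicle as 0%, PEA at EC100 as 100% · Repeats – single well for each compound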
# CHO parental Ca = ATP-evoked calcium signal inhibitors, parental CHO, primary screen, counter-screen for OX1R antagonist project, cell-based, fluorescence, Fluo-8 calcium dye; parental CHO-K1, ATP-induced calcium, Fluo-8 fluorescence; inhibition, % at 5.6 µM; 0.63% of 330,000 active;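 active means inhibition above that plate's mean sample inhibition plus 3 SD, cut at about 26% in these data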;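 further: 0% = ATP-challenged DMSO wells and 100% = DMSO wells without ATP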
#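 Assay system – parental CHO cells · Reagent – ATP stimulus · Detection – intracellular calcium via Fluo-8 no-wash fluorescent dye · Evaluation – percent inhibition of ATP-evoked calcium rise, normalized to controls · Controls – ATP wells versus no-ATP DMSO wells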
# OX1R antag-2 = antagonists of human orexin 1 receptor (OX1R); inhibition, % at 6.6 µM; OX1R-expressing cells, FRET antagonist read-out; 1.8% of 330,000 active; AID 485270, 2010; Orexin/Hypocretin receptor type 1 (Homo sapiens), O43613; in the data active means inhibition mostly above about 38%, no sharp cut-off; inactive means mostly below about 40%;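 further: 0% = agonist challenge alone and 100% = reference antagonist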
# GPR7 antag cf = GPR7 receptor antagonists, confirmation, cell-based, fluorescence, single concentration; shares compounds with GPR7 antagonist; GPR7-expressing cells, calcium fluorescence antagonist mode; inhibition, % at 4.4 µM; 52% of 2,400 active; in the data active means inhibition above about 24%;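 further: stimulated with the GPR7 agonist NPW; 0% = agonist plus vehicle and 100% = vehicle alone without agonist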
# MCHR1 antagonist = MCHR1 antagonists in cells, counter-screen for GPR7 antagonist project, cell-based, fluorescence, human | shares compounds with GPR7 antagonist | MCHR1-expressing cells, fluorescence antagonist assay | inhibition, % at 4.4 µM | 62% of 2,400 active; in the data active means inhibition above about 22%;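 further: 0% = vehicle with agonist and 100% = vehicle without agonist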
# Numbers without * were called inactive; nt = not tested or not shown.
SMILES,TAAR1 antag,OX1R antag-1,GPR7 antagonist,TAAR1 ag,CHO parental Ca,OX1R antag-2,GPR7 antag cf,MCHR1 antagonist
Cc1cc(C)cc(NC(=O)C2CCN(S(=O)(=O)c3ccc4c(c3)NC(=O)C(C)S4)CC2)c1 (stereo unspecified),28,14,30*,0,24,17,25*,46*
COC(=O)c1cc(S(=O)(=O)NCc2ccc3c(c2)OCO3)cn1C,-13,-11,-15,-1,-15,12,nt,nt
CCN(CC)c1ccc2cc(-c3nc4ccccc4[nH]3)c(=O)oc2c1,nt,113*,28*,nt,80*,81*,81*,89*
C/C(N)=C(/C#N)C(=O)CSc1nc2ccccc2c(=O)n1CCCO,6,18,-5,1,-6,9,nt,nt
CN1C(C(=O)N2CCc3ccccc3C2)=CC(c2ccc(F)cc2)=NS1(=O)=O,9,-17,30*,42*,-15,16,20,25*
CCOc1ccc(-c2cc(NC(=O)c3c(F)cccc3F)c(C(=O)O)s2)cc1,25,nt,51*,4,nt,nt,26*,28*
Cc1ccc(C)c(NC(=O)c2ccc(S(=O)(=O)C(F)F)cc2)c1,14,-5,8,2,-1,35,nt,nt
COc1ccc2cc(C(=O)NCc3ccccc3)c(=O)oc2c1,-9,-4,34*,0,-3,8,12,1
CCOC(=O)c1cnc2ccc(C(=O)OC)cc2c1Nc1ccc(C(=O)O)cc1,8,-8,-9,15,-10,8,nt,nt
COc1ccc(-c2csc(NC(=O)CS(=O)(=O)c3ccccc3)n2)cc1,-2,-20,nt,5,-1,15,nt,nt
CC(OC(=O)c1cc[n+]([O-])cc1)C(=O)Nc1ccc(C(N)=O)cc1 (stereo unspecified),14,0,nt,2,5,2,nt,nt
COC(=O)[C@]12C[C@H](CC(=O)NCc3cccc(C(F)(F)F)c3)C(=O)N(CCC3=CCCCC3)C1=C[C@H](COCc1ccccc1)O[C@@H]2C,-21,nt,nt,0,nt,nt,nt,nt
O=C(c1ccc(NS(=O)(=O)c2cccc([N+](=O)[O-])c2)cc1)N1CCCCCC1,-5,-22,nt,4,-10,24,nt,nt
COc1c(Cl)cccc1-c1cn2ccc(C)cc2n1,-10,-24,6,0,-11,23,nt,nt
C=CCOc1c(CNC2CCCC2)cc(Cl)cc1OC,-36,-18,26*,0,-15,15,15,9
CS(=O)(=O)Nc1cccc(C2=NN(C(=O)c3ccc(F)cc3)C(c3cccs3)C2)c1 (stereo unspecified),-2,-7,12,7,2,-6,nt,nt
CCc1ccccc1NC(=O)CN1C(=O)C2CCCN2c2ncc(Cl)cc21 (stereo unspecified),0,-22,38*,13,-28,14,34*,17
O=C(N/N=C/c1cccc2ccccc12)c1cc2ccccc2o1,14,nt,9,0,nt,nt,nt,nt
c1ccc(-c2cc3n(c2)CCc2ccccc2-3)cc1,-3,-27,-4,3,-16,21,nt,nt
C=CCN1C(=O)S/C(=C/c2ccc(Sc3nc4ccccc4[nH]3)o2)C1=O,39,47*,54*,18,27,41,37*,75*
